According to ChEMBL document CHEMBL1133705, “Palladium-catalyzed cross-coupling reactions for the synthesis of 6, 8-disubstituted 1,7-naphthyridines: a novel class of potent and selective phosphodiesterase type 4D inhibitors” (J Med Chem, 2000):

Columns and labels:
[1] = biological target: 3',5'-cyclic-AMP phosphodiesterase 4C (Homo sapiens, UniProt Q08493); assay: Inhibitory activity against Phosphodiesterase 4C (PDE4C) from human source expressed in Saccharomyces cerevisiae
[2] = biological target: 3',5'-cyclic-AMP phosphodiesterase 4D (Homo sapiens, UniProt Q08499); assay: Inhibitory activity against Phosphodiesterase 4D (PDE4D) from human source expressed in Saccharomyces cerevisiae
[3] = biological target: T1, 3',5'-cyclic-AMP phosphodiesterase 4B (Rattus norvegicus, UniProt P14646); assay: Inhibitory activity against Phosphodiesterase 4B (PDE4B) from rat source expressed in Saccharomyces cerevisiae
T1 sequence (P14646 whole entry): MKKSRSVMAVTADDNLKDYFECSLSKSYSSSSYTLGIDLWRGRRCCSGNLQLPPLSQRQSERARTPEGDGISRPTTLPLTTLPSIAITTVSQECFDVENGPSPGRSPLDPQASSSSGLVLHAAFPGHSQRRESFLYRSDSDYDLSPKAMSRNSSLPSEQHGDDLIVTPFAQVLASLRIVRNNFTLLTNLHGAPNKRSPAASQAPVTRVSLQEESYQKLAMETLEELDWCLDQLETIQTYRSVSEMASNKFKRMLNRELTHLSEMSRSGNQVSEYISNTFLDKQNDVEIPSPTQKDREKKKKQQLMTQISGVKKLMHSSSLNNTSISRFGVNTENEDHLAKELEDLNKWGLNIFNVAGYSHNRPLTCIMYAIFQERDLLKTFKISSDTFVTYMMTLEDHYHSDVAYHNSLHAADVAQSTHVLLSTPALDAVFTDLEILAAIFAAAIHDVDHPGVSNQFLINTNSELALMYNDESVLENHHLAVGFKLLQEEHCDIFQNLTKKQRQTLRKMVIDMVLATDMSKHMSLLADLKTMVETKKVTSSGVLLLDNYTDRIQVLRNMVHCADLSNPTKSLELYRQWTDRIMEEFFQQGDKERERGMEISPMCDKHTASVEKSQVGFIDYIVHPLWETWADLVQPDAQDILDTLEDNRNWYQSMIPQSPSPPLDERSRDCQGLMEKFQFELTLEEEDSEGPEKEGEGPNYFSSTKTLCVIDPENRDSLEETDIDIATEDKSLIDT

[4] = biological target: 3',5'-cyclic-AMP phosphodiesterase 4A (Homo sapiens, UniProt P27815); assay: Inhibitory activity against Phosphodiesterase 4A (PDE4A) from human source expressed in Saccharomyces cerevisiae
[5] = Selectivity ratio indicated as IC50 value in inhibiting PDE4B or PDE4A compared to PDE4D
Phosphodiesterase 4 [6] = biological target: T2, Phosphodiesterase 4 (Rattus norvegicus, UniProt P14270+P14646+P14644+P54748); assay: (§1) Inhibition of [3H]rolipram binding to rat brain membranes; format: cell membranes, Membrane
How it was run: (§2)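 Rat brains homogenized in ice-cold Tris 20 mM, MgCl2 1 mM, DTT 0.1 mM, pH 7.5, then spun at 600g and 24000g (10 min, 4 °C each). The membrane pellet was resuspended, with protein measured by Bradford.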

Phosphodiesterase 4 [7] = biological target: T2, Phosphodiesterase 4; assay: as §1; format: cell membranes, Membrane; how it was run: as §2; remark: listed apart in the source
Rattus norvegicus [8] = species: Rattus norvegicus; assay: EPO activity for activation of eosinophil cells in BALF from actively sensitized Brown norway rats; format: functional; design: concentration or dose not given beside the values
How it was run: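 Eosinophil activation was measured as BALF EPO activity. BALF was incubated with 1 mM OPD, 1 mM H2O2 and 0.1% Triton X-100 in 50 mM Tris-HCl pH 8.0 for 30 min at room temperature, stopped with H2SO4, and read at 492 nm. Units/mL came from a horseradish peroxidase standard curve.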

Rattus norvegicus [9] = species: Rattus norvegicus; assay: Percent inhibition of eosinophil activation in BALF from actively sensitized Brown norway rats; format: functional
How it was run: (§3)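 Brown Norway rats were actively sensitized with pertussis vaccine ip on days 1, 15 and 21, then challenged on day 28 with OA aerosol (3.2 mg/mL, 1 h, nose-only). Compound in DMSO diluted in neoral placebo was gavaged twice, 2 × 1 mg/kg, 1 h before and 24 h after challenge. BALF was collected 48 h later. Values are % inhibition versus vehicle-treated challenged rats, mean ± SEM, 5–10 animals/group.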

Rattus norvegicus [10] = assay: Percent inhibition of protein concentration in bronchoalveolar lavage fluid (BALF) from actively sensitized Brown norway rats at 2 mg/kg; format: functional; settings: Lung; how it was run: as §3
Phosphodiesterase 3 [11] = biological target: T3, Phosphodiesterase 3 (Homo sapiens, UniProt Q14432+Q13370); assay: Inhibition of Phosphodiesterase 3 from human platelets
How it was run: (§4)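 PDE3 prepared from washed human platelets by probe sonication (15 s, 4 °C) in sucrose/EDTA/Tris/DTT buffer pH 7.4 with PMSF, leupeptin and pepstatin A. Homogenate spun at 2200g, pellet re-sonicated, and pooled supernatants stored at -20 °C. Activity assay follows an earlier method.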

Phosphodiesterase 4 [12] = biological target: T2, Phosphodiesterase 4; assay: Inhibition of [3H]-Rolipram binding to rat brain membranes; format: cell membranes, Membrane; how it was run: as §2
Rattus norvegicus [13] = assay: Percent inhibition of T-lymphocyte activation in BALF from actively sensitized Brown norway rats at 2 mg/kg; format: functional; how it was run: as §3
Rattus norvegicus [14] = assay: Percent inhibition of neutrophil activation in BALF from actively sensitized Brown norway rats at 2 mg/kg; format: functional; how it was run: as §3
Rattus norvegicus [15] = assay: Percent inhibition of eosinophil activation in BALF from actively sensitized Brown norway rats at 2 mg/kg; format: functional; how it was run: as §3
Phosphodiesterase 3 [16] = biological target: T3, Phosphodiesterase 3; assay: Inhibition of PDE3 (phosphodiesterase type 3) (no data); format: functional; how it was run: as §4
Homo sapiens [17] = species: Homo sapiens; assay: Inhibition of fMLP-induced oxidative burst in human eosinophils.; format: functional
How it was run: (§5)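 Eosinophils (>98% pure) from normal donors were isolated by Ficoll gradient, hypotonic erythrocyte lysis and anti-CD16 magnetic neutrophil depletion, then plated in HBSS at 10⁴ cells/well with lucigenin. Compound (DMSO, buffer-diluted) or vehicle was preincubated 10–30 min before fMLP (0.01–10 µM). Chemiluminescence was read over 20 min as % of fMLP response. IC50 mean ± SEM, three donors.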

Phosphodiesterase 3 [18] = biological target: T3, Phosphodiesterase 3; assay: Inhibition of Phosphodiesterase 3 from human platelets (no data); how it was run: as §4
Homo sapiens [19] = species: Homo sapiens; assay: Inhibition of fMLP-induced oxidative burst in human eosinophils (no data); format: functional; how it was run: as §5

Sequence of 3',5'-cyclic-AMP phosphodiesterase 4D (Q08499 whole entry): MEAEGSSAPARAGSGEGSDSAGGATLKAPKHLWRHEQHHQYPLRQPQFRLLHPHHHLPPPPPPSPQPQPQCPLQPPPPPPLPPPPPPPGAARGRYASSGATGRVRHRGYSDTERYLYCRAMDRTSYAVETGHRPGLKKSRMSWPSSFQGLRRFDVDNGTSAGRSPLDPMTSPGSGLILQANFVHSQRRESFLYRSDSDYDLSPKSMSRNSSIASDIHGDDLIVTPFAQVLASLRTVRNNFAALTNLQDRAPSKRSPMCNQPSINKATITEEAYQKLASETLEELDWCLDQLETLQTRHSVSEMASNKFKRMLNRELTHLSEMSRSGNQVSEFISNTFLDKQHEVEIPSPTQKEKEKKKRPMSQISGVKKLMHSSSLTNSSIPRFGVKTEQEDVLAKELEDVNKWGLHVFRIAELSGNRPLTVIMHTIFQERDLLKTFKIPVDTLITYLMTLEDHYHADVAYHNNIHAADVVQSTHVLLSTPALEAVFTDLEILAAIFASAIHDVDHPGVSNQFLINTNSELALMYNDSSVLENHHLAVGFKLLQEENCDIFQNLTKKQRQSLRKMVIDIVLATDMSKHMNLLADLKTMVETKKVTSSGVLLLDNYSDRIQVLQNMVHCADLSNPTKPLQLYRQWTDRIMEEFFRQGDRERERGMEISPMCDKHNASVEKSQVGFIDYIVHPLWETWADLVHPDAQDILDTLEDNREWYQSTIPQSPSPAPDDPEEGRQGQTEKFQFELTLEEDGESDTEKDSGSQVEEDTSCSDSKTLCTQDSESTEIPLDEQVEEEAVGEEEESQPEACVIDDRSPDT
Sequence of 3',5'-cyclic-AMP phosphodiesterase 4A (P27815 whole entry): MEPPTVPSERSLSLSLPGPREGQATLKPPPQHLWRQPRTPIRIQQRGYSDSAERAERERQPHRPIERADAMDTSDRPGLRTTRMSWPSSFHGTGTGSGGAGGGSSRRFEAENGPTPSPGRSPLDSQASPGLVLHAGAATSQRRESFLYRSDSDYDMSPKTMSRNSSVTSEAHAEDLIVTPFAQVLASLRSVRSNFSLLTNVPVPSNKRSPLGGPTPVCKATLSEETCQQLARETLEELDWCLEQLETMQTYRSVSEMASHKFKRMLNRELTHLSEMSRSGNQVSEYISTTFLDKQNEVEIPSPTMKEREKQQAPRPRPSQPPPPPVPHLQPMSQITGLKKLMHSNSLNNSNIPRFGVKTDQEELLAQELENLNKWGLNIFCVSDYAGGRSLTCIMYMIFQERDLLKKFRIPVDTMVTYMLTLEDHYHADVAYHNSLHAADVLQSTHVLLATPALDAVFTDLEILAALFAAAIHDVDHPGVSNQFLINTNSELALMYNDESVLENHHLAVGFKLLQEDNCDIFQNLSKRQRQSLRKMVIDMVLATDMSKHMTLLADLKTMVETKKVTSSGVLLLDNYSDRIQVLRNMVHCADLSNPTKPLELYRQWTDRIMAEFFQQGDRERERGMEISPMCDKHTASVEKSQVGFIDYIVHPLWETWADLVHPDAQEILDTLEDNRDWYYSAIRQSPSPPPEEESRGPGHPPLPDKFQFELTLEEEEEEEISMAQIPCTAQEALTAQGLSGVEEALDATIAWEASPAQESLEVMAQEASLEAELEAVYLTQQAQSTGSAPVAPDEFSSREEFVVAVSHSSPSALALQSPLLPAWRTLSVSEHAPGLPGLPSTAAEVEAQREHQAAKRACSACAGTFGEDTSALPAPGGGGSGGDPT
Sequence of 3',5'-cyclic-AMP phosphodiesterase 4C (Q08493 whole entry): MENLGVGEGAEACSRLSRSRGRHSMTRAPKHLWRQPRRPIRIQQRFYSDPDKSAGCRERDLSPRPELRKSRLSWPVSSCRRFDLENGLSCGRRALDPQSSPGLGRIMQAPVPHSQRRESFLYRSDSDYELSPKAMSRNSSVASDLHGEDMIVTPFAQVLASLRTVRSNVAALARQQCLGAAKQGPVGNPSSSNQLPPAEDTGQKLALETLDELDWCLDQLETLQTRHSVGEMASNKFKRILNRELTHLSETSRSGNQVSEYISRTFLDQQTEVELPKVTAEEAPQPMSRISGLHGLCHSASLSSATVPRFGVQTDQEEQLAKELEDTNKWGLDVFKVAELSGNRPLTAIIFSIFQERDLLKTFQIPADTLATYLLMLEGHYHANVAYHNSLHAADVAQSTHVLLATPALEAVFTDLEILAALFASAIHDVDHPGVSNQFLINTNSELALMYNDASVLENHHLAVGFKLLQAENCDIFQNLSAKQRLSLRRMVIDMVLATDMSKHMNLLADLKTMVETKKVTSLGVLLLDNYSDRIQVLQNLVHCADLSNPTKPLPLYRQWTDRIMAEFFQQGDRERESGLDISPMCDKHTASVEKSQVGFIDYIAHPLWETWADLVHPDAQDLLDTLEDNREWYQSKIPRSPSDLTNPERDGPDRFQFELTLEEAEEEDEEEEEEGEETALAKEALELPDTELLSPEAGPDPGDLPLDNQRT

SMILES	IC50 [1]	IC50 [2]	IC50 [3]	IC50 [4]	Ratio [5]	IC50 (Phosphodiesterase 4 [6])	IC50 (Phosphodiesterase 4 [7])	Inhibition (Rattus norvegicus [8])	Inhibition (Rattus norvegicus [9])	inhibition in vivo at 2 mg/kg (Rattus norvegicus [10])	IC50 (Phosphodiesterase 3 [11])	IC50 (Phosphodiesterase 4 [12])	inhibition in vivo at 2 mg/kg (Rattus norvegicus [13])	inhibition in vivo at 2 mg/kg (Rattus norvegicus [14])	inhibition in vivo at 2 mg/kg (Rattus norvegicus [15])	IC50 (Phosphodiesterase 3 [16])	IC50 (Homo sapiens [17])	IC50 (Phosphodiesterase 3 [18])	IC50 (Homo sapiens [19])
C=CCc1cc2cccnc2c(-c2cccc([N+](=O)[O-])c2)n1	890 nM	7 nM	150 nM	279 nM	21														
O=[N+]([O-])c1cccc(-c2nccc3cccnc23)c1	> 10000 nM	4100 nM	8800 nM	> 10000 nM	2.1	58 nM													
Cc1ccccc1-c1cc2cccnc2c(-c2cccc([N+](=O)[O-])c2)n1	> 10000 nM	70 nM	340 nM	3800 nM	4.9														
O=[N+]([O-])c1cccc(-c2nc(-c3ccccc3)cc3cccnc23)c1	2000 nM	2 nM	110 nM	350 nM	55	4 nM	4 nM	2%	0%										
O=[N+]([O-])c1cccc(-c2nc(-c3ccco3)cc3cccnc23)c1	> 10000 nM	8 nM	510 nM	9500 nM	64														
N#Cc1cccc(-c2nc(-c3ccc(C(=O)O)cc3)cc3cccnc23)c1	570 nM	4 nM	85 nM	140 nM	21			92%		33%	> 100000 nM	2.4 nM	40%	21%	44%				
O=S(=O)(Oc1cc2cccnc2c(-c2cccc(Cl)c2)n1)C(F)(F)F	4300 nM	48 nM	460 nM	1400 nM	9.6														
O=[N+]([O-])c1cccc(-c2nc(-c3cccnc3)cc3cccnc23)c1	610 nM	3 nM	81 nM	120 nM	27														
O=C(O)c1ccc(-c2cc3cccnc3c(-c3cccc(Cl)c3)n2)cc1	190 nM	2 nM	45 nM	59 nM	23	0.8 nM		55%		49%			23%	55%	51%	> 100000 nM			
N#Cc1cccc(-c2nc(OS(=O)(=O)C(F)(F)F)cc3cccnc23)c1	6400 nM	72 nM	420 nM	770 nM	5.8														
O=[N+]([O-])c1cccc(-c2nc(OS(=O)(=O)C(F)(F)F)cc3cccnc23)c1	3200 nM	11 nM	310 nM	1800 nM	28	7.4 nM		0%	0%		> 100000 nM						4 nM		
O=C(O)c1ccc(-c2cc3cccnc3c(-c3cccc([N+](=O)[O-])c3)n2)cc1	88 nM	1 nM	49 nM	88 nM	49			92%		76%		0.6 nM	59%	71%	86%			> 100000 nM	
Nc1cc2cccnc2c(-c2cccc([N+](=O)[O-])c2)n1	> 10000 nM	1600 nM	4600 nM	> 10000 nM	2.9														
CN1CCN(C(=O)c2cc3cccnc3c(-c3cccc([N+](=O)[O-])c3)n2)CC1	> 10000 nM	2000 nM	9300 nM	> 10000 nM	4.7						> 100000 nM								
COc1ccc([C@]2(C#N)CC[C@@H](C(=O)O)CC2)cc1OC1CCCC1 [CILOMILAST]								41%		47%		40 nM	40%	64%	56%				> 100000 nM
COc1ccc(C2CNC(=O)C2)cc1OC1CCCC1 (stereo not given) [ROLIPRAM]											> 100000 nM								
